# Test results published in the M2OR odorant receptor database.
# Experiments:
# Conditions in all cases: stereoisomer not certain
# [1] = molecular target: T1, OR52N4 (Homo sapiens) (UniProt Q8NGI2)
# T1 sequence (whole entry): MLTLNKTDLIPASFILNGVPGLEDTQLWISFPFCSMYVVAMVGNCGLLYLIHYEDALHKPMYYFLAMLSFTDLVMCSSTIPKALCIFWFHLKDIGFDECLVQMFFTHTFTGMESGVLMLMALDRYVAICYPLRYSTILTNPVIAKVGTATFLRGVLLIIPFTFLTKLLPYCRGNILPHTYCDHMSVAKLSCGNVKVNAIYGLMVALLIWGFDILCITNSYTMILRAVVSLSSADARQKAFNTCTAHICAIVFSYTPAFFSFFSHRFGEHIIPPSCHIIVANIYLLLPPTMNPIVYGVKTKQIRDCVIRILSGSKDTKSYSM
# Outline: (§1)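 Assay methods differ from source to source, frequently being transient luciferase assays in mammalian cell lines. For each receptor–molecule pair, the label responsive (active) applies when the original authors judged the measured signal statistically different from baseline, and non-responsive (inactive) applies otherwise.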
# [2] = molecular target: T2, OR52N5 (Homo sapiens) (UniProt Q8NH56)
# T2 sequence (whole entry): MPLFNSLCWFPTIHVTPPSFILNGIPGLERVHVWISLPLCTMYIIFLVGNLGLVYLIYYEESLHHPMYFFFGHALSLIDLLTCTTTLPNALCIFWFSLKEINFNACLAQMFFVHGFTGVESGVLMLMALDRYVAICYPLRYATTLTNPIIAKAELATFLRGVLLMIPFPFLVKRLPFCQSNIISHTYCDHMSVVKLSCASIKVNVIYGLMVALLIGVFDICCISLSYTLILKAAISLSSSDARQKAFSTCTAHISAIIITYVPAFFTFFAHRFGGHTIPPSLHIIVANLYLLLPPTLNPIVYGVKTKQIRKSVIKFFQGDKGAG
# Outline: as §1
# [3] = molecular target: T3, OR52R1 (Homo sapiens) (UniProt Q8NGF1)
# T3 sequence (whole entry): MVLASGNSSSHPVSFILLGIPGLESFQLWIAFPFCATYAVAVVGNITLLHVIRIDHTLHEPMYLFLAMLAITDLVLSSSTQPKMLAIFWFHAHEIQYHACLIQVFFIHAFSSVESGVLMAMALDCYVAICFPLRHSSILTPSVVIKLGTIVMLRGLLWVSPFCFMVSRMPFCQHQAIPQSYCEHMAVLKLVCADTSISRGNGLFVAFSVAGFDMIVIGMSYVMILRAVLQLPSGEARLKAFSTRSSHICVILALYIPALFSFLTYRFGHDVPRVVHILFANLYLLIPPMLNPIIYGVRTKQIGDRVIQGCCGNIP
# Outline: as §1
# [4] = molecular target: T4, OR52W1 (Homo sapiens) (UniProt Q6IF63)
# T4 sequence (whole entry): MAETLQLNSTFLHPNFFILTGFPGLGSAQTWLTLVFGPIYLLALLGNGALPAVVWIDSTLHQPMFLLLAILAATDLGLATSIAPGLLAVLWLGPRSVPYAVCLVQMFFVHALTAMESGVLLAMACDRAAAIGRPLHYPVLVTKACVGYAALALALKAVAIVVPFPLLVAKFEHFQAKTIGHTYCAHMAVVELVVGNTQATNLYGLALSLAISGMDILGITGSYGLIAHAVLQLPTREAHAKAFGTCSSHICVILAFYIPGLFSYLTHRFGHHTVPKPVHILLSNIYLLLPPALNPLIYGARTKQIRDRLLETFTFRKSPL
# Outline: as §1
# [5] = molecular target: OR52Z1P (Homo sapiens) (UniProt P0C646)
# Outline: as §1
# [6] = molecular target: T5, OR56A1 (Homo sapiens) (UniProt Q8NGH5)
# T5 sequence (whole entry): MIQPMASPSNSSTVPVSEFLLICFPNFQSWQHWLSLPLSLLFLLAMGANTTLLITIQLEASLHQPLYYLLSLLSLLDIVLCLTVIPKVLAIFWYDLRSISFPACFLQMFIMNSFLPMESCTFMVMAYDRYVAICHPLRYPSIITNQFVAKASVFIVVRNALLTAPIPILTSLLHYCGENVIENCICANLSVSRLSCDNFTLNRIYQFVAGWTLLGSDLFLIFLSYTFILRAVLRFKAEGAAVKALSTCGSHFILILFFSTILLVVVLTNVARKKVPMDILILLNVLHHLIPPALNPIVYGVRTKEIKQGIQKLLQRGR
# Outline: as §1
# [7] = molecular target: T6, OR56A3 (Homo sapiens) (UniProt Q8NH54)
# T6 sequence (whole entry): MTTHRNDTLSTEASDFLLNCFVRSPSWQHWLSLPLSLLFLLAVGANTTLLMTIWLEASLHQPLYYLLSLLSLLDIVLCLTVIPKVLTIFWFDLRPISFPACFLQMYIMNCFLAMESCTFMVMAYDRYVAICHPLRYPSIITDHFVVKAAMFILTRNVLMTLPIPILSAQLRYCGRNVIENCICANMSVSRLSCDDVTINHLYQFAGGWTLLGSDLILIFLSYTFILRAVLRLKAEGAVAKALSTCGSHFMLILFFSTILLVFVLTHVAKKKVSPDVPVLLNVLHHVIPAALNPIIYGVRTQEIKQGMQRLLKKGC
# Outline: as §1
# [8] = molecular target: T7, OR56A4 (Homo sapiens) (UniProt Q8NGH8)
# T7 sequence (whole entry): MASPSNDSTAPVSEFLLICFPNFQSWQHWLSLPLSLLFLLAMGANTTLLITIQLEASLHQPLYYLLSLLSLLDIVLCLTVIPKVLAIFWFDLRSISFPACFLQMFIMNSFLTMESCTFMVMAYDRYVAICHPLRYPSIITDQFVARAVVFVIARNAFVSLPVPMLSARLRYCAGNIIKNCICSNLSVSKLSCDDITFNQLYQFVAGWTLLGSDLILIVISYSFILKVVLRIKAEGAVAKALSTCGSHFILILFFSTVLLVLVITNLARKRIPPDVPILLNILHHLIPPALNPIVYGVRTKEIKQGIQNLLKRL
# Outline: as §1
# [9] = molecular target: T8, OR56A5 (Homo sapiens) (UniProt P0C7T3)
# T8 sequence (whole entry): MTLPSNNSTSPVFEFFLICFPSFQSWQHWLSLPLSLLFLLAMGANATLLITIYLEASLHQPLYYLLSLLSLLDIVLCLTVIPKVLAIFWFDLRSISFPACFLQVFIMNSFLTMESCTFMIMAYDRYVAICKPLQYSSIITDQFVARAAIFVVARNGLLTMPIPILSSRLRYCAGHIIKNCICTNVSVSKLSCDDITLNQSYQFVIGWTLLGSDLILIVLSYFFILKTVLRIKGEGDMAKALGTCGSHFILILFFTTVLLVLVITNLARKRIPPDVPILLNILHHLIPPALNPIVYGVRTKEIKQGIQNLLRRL
# Outline: as §1
# [10] = molecular target: T9, OR56B1 (Homo sapiens) (UniProt Q8NGI3)
# T9 sequence (whole entry): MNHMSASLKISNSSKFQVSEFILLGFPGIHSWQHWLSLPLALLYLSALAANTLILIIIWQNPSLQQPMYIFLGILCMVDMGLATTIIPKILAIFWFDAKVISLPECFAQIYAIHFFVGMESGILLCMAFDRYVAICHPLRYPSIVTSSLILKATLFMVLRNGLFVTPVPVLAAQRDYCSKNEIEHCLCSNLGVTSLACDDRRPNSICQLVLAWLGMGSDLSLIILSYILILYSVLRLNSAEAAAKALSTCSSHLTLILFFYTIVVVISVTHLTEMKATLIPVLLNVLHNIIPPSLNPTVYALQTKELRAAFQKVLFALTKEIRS
# Outline: as §1
# [11] = molecular target: T10, OR56B4 (Homo sapiens) (UniProt Q8NH76)
# T10 sequence (whole entry): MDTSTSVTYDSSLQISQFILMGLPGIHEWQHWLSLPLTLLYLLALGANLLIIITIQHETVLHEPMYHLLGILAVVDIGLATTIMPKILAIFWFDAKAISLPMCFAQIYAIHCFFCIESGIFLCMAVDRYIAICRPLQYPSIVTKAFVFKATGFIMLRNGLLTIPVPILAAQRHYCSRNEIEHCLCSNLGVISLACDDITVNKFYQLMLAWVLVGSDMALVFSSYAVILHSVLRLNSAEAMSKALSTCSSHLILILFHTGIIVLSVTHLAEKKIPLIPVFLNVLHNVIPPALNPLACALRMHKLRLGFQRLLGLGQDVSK
# Outline: as §1
# [12] = molecular target: T11, OR5A1 (Homo sapiens) (UniProt Q8NGJ0)
# T11 sequence (whole entry): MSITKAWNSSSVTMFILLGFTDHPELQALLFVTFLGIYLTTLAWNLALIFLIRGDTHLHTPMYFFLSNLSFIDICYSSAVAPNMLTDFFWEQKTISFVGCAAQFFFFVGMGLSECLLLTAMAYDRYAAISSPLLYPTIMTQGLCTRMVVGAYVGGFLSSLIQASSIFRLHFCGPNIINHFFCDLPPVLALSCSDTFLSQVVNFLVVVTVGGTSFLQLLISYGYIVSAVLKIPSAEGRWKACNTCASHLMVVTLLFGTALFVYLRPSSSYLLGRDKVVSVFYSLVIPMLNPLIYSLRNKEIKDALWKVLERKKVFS
# Outline: as §1
# [13] = molecular target: T12, OR5A2 (Homo sapiens) (UniProt Q8NGI9)
# T12 sequence (whole entry): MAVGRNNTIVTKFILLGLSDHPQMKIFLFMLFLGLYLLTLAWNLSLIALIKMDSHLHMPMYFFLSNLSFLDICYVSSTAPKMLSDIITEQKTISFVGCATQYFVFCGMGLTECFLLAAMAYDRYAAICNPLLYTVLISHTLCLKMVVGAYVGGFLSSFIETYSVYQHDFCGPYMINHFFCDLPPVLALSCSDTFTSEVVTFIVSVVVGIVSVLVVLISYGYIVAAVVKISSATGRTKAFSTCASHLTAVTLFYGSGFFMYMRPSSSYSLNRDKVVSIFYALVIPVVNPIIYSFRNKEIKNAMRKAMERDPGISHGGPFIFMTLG
# Outline: as §1
# [14] = molecular target: OR5AC1 (Homo sapiens) (UniProt P0C628)
# Outline: as §1
# [15] = molecular target: T13, OR5AC2 (Homo sapiens) (UniProt Q9NZP5)
# T13 sequence (whole entry): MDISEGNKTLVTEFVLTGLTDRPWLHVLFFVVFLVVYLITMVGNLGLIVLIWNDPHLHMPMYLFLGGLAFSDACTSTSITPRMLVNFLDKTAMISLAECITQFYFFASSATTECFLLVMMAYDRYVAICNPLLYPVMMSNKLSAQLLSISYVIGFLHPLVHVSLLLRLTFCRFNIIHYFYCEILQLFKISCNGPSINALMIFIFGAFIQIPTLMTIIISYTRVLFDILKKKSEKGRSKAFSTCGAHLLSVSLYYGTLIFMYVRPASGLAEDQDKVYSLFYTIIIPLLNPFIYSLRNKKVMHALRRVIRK
# Outline: as §1
# [16] = molecular target: T14, OR5AK2 (Homo sapiens) (UniProt Q8NH90)
# T14 sequence (whole entry): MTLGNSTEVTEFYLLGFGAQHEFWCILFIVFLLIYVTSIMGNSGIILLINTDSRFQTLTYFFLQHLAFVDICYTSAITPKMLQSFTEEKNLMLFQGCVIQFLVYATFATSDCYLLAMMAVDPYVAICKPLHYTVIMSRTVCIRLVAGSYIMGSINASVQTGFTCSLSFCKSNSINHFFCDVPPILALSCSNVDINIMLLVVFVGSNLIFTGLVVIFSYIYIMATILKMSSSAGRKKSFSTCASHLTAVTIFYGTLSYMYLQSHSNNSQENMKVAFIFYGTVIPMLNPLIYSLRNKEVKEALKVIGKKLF
# Outline: as §1
# [17] = molecular target: OR5AL1 (Homo sapiens) (UniProt P0C617)
# Outline: as §1
# [18] = molecular target: T15, OR5AN1 (Homo sapiens) (UniProt Q8NGI8)
# T15 sequence (whole entry): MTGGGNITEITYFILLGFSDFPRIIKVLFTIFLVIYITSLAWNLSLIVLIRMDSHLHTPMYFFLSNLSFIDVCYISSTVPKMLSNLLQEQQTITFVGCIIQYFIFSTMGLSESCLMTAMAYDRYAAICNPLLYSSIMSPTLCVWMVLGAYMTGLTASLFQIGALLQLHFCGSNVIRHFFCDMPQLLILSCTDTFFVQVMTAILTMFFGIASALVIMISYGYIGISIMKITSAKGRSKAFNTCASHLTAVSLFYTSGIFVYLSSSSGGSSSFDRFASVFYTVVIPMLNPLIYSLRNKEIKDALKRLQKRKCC
# Outline: as §1
# [19] = molecular target: T16, OR5AP2 (Homo sapiens) (UniProt Q8NGF4)
# T16 sequence (whole entry): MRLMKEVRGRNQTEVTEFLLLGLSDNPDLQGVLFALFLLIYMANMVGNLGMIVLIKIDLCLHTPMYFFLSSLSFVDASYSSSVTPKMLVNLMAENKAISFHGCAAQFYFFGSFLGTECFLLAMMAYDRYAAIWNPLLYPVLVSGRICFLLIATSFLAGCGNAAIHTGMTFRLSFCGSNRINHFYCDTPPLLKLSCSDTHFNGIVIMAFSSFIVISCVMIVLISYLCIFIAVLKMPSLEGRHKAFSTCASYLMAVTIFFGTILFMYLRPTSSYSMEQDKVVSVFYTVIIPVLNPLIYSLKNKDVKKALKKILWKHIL
# Outline: as §1
# Sequence of OR5AL1 (Homo sapiens) (P0C617 whole entry): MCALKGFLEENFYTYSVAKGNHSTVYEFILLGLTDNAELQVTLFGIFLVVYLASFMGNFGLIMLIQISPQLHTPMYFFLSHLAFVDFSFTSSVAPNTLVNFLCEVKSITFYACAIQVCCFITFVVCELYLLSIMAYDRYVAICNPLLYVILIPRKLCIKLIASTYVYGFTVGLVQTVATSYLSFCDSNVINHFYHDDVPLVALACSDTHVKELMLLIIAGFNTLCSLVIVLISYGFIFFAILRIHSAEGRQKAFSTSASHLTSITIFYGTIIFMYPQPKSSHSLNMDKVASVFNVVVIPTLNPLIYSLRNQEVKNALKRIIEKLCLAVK
# Sequence of OR5AC1 (Homo sapiens) (P0C628 whole entry): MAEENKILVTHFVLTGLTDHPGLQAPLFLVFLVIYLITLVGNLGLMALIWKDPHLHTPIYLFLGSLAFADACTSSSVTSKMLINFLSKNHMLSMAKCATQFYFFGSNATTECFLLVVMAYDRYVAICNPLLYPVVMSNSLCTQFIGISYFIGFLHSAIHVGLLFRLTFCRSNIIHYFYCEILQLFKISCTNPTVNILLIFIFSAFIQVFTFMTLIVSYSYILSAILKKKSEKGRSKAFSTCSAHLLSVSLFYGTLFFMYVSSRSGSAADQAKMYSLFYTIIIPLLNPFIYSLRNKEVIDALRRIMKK
# Sequence of OR52Z1P (Homo sapiens) (P0C646 whole entry): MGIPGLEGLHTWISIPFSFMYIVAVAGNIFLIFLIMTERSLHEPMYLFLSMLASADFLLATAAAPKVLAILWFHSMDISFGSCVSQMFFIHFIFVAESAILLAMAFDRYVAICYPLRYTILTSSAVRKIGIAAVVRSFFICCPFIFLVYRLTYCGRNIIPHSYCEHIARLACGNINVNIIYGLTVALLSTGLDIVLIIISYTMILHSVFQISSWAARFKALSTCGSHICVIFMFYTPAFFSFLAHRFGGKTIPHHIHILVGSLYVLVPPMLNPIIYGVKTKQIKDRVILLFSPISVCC
Structure (SMILES),odorant receptor agonist call [1],odorant receptor agonist call [2],odorant receptor agonist call [3],odorant receptor agonist call [4],odorant receptor agonist call [5],odorant receptor agonist call [6],odorant receptor agonist call [7],odorant receptor agonist call [8],odorant receptor agonist call [9],odorant receptor agonist call [10],odorant receptor agonist call [11],odorant receptor agonist call [12],odorant receptor agonist call [13],odorant receptor agonist call [14],odorant receptor agonist call [15],odorant receptor agonist call [16],odorant receptor agonist call [17],odorant receptor agonist call [18],odorant receptor agonist call [19]
CC1CCCCCCCCCCCCC(=O)C1 (stereo unspecified),inactive,inactive,inactive,inactive,inactive,inactive,inactive,inactive,inactive,inactive,inactive,inactive,inactive,inactive,inactive,inactive,inactive,active,inactive
CCC(S)C(C)CO (stereo unspecified),inactive,inactive,inactive,inactive,–,inactive,inactive,inactive,inactive,inactive,inactive,inactive,inactive,–,inactive,inactive,–,inactive,inactive
C=CC(C)(O)CCC=C(C)CCC=C(C)C (stereo unspecified),–,–,–,–,–,–,–,–,–,–,–,–,–,–,inactive,–,–,–,–
